Laboratory results reported in ChEMBL document CHEMBL1135597, “A thymidine phosphorylase-stable analogue of BVDU with significant antiviral activity” (J Med Chem, 2002).
Converted amounts (≈) assume the structure as drawn.

How the values were obtained:
[1] = system: E6SM; assay: […] in E6SM cell cultures of human embryonic skin-muscle; type: functional
[2] = system: Human alphaherpesvirus 1; assay: Inhibitory activity against HSV-1 (McIntyre) replication in E6SM cell cultures of human embryonic skin-muscle; type: functional, organism-based; conditions: Human alphaherpesvirus 1, E6SM
Summary of the method: (§1)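 Confluent human embryonic skin-muscle (E6SM) cell cultures were infected with 100 CCID50 of virus. After 1 h adsorption, residual virus was removed and cultures were incubated with test compound at varying concentrations […]. Cytopathicity was scored once complete in infected control cultures. EC50 is the concentration that inhibits virus-induced cytopathicity by 50%.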

[3] = Inhibitory activity against HSV-1 (KOS) replication in E6SM cell cultures of human embryonic skin-muscle; type: functional, cell-based; conditions: Human alphaherpesvirus 1, E6SM; summary of the method: as §1
[4] = Inhibitory activity against TK-deficient HSV-1 (KOS) replication in E6SM cell cultures of human embryonic skin-muscle; type: functional, cell-based; conditions: Human alphaherpesvirus 1, E6SM; summary of the method: as §1
[5] = system: Human alphaherpesvirus 1; assay: Inhibitory activity against HSV-1 (F) replication in E6SM cell cultures of human embryonic skin-muscle; type: functional, organism-based; conditions: Human alphaherpesvirus 1, E6SM; summary of the method: as §1
[6] = system: Vaccinia virus; assay: Inhibitory activity against vaccinia virus (VV) replication in E6SM cell cultures of human embryonic skin-muscle; type: functional, organism-based; conditions: Orthopoxvirus vaccinia; summary of the method: as §1
[7] = system: Vesicular stomatitis virus; assay: Inhibitory activity against vesicular stomatitis virus (VSV) replication in E6SM cell cultures of human embryonic skin-muscle; type: functional, organism-based; summary of the method: as §1

Row | SMILES | MCC [1] [µg/mL] | EC50 [2] [µg/mL] | EC50 [3] [µg/mL] | EC50 [4] [µg/mL] | EC50 [5] [µg/mL] | EC50 [6] [µg/mL] | EC50 [7] [µg/mL]
1 | Nc1nc2c(ncn2COC(CO)CO)c(=O)[nH]1 [GANCICLOVIR] | > 100 | 0.019 (≈ 0.0744 µM) | 0.019 (≈ 0.0744 µM) | 2.4 (≈ 9.4 µM) | 0.019 (≈ 0.0744 µM) | > 100 | > 100
2 | NC(=O)c1ncn([C@@H]2O[C@H](CO)[C@@H](O)[C@H]2O)n1 [RIBAVIRIN] | > 400 | 240 (≈ 983 µM) | 48 (≈ 197 µM) | 240 (≈ 983 µM) | 48 (≈ 197 µM) | 240 (≈ 983 µM) | > 400
3 | Nc1nc2c(ncn2COCCO)c(=O)[nH]1 [ACYCLOVIR] | > 400 | 0.077 (≈ 0.342 µM) | 0.077 (≈ 0.342 µM) | 48 (≈ 213 µM) | 0.077 (≈ 0.342 µM) | > 400 | > 400
4 | O=c1[nH]c(=O)n([C@H]2C[C@H](O)[C@@H](CO)O2)cc1/C=C/Br [BRIVUDINE] | > 400 | 0.026 (≈ 0.078 µM) | 0.026 (≈ 0.078 µM) | 240 (≈ 720 µM) | 0.026 (≈ 0.078 µM) | 1.9 (≈ 5.7 µM) | > 400
5 | O=c1[nH]c(=O)n([C@@H]2CO[C@H](CO)C2)cc1/C=C/Br | > 400 | 9.6 (≈ 30.3 µM) | 2.6 (≈ 8.2 µM) | > 400 | 1.9 (≈ 5.99 µM) | > 400 | > 400
